The record followed here is PubChem BioAssay.

Unmarked numbers belong to inactive results. Inconclusive results are not listed. Activity calls are given as the source filed them.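 The calls were made as follows, unless noted: active = RAM network inhibition above 8.4% in each of two replicates, 3 SD over the compound average; inconclusive = above 8.4% inhibition in only one replicate; inactive = 8.4% inhibition or less in each replicate.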

The nature of experiment [1]: S. cerevisiae growth inhibition in permissive medium (OD615), pilot counter-assay for S. cerevisiae lifespan shortening project, permissive growth control (AID 705;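 active = growth inhibition above 25% in both replicates, a cutoff set 3 SD above the mean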). As to conditions: OD615, 24 h, at 10 µM, stronger effect = higher value. A digest of the protocol:
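System: engineered DeaD yeast; Medium: permissive raffinose/galactose medium; Compound dosing: 10 µM single dose, 0.25% DMSO; Incubation: 4 h cell pre-growth, 24 h exposure at 30 °C; Technique: OD at 615 nm; Evaluation: growth inhibition from lowered OD615 after 24 h.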

A short description of experiment [2]: S. cerevisiae growth inhibition in restrictive medium, OD615, pilot screen, restrictive growth control, yeast lifespan reduction project (AID 706;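 active = growth inhibition above a set limit, 3 SD over mean compound inhibition, in both replicates, cut at about 43% in these data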;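 also: modified DeaD lifespan yeast strain shifted to restrictive glucose medium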). As to conditions: OD615, 48 h, at 10 µM, stronger effect = higher value. The gist of the method: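 Material: modified S. cerevisiae; buffer or medium: CSMM-D glucose medium; doses: one concentration, 10 µM final, 0.25% DMSO; incubation: 48 h compound exposure at 30 °C; detection: optical density at 615 nm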

The nature of experiment [3]: doxorubicin toxicity protection in MRP-1 cells – H69AR cells, CellTiter-Glo, duplicate, MRP-1 activator project, pilot screen (AID 807;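 active = viability increase at or above a cutoff of the median across tested compounds plus 3 SD, cut at about 8.5% in these data, passing the limit was not always enough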;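 also: compound pretreatment 18-22 h then 72 h combined with doxorubicin; 0% = doxorubicin alone and 100% = vehicle without doxorubicin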). Conditions: H69AR viability with doxorubicin, CellTiter-Glo luminescence; at 10 µM; stronger effect = higher value.
Experiment [4] is described as follows: viability of HCT116 without oncogenic beta-catenin – human colon tumor cells, pilot screen (AID 823;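 active = cell viability at or below a set limit in both duplicate runs, the limit being the all-compound median minus 4 SD, cut at about 23% in these data, passing the limit was not always enough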;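 also: 0% = wells killed by 20 µM Hyamine and 100% = untreated DMSO cell wells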). Conditions: HCT116 beta-catenin knockout viability, CellTiter-Glo, 60 h; at 10 µM; stronger effect = lower value.
A short description of experiment [5]: viability of PTEN-null HCT116 cells – cell-based, HCT116 clonal line, CellTiter-Glo, pilot screen (AID 824;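 active = viability at or below 27.92% in each of two runs, the all-compound median minus 4 SD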;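 also: 0% = 20 µM Hyamine control and 100% = vehicle cell control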). As to conditions: HCT116 PTEN-deleted viability, 60 h, at 10 µM, stronger effect = lower value.
The nature of experiment [6]: RAM pathway blockade in budding yeast – dse1pr::URA3 reporter, 5-FOA selection, pilot screen (AID 869;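 active = inhibition over a set limit, the all-compound mean plus 3 SD, in both replicate runs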;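 also: 0% = DMSO wells with no growth and 100% = 10 µM 1-NA-PP1 with full growth; RAM network block rescues cells from 5-FOA so hits raise OD615 growth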). Conditions: S. cerevisiae dse1pr::URA3 5-FOA growth, OD615, 2 d; at 10 µM; stronger effect = higher value; strain carries analog-sensitive mutant Cbk1 kinase.
The nature of experiment [7]: RAM signaling pathway blockade in yeast – S. cerevisiae, Pdr1DBD-CYC8 efflux-inhibited sensitized strain, primary screen (AID 1298).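 Also: 0% = DMSO untreated cells without growth and 100% = 10 µM 1-NA-PP1 full growth; higher means more yeast growth rescued from 5-FOA killing.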 Conditions: S. cerevisiae cbk1-as DSE1-URA3 strain, 5-FOA growth OD615, 2 d; at 50 µM; stronger effect = higher value.

Take `CC1CC(C)CN(C(=O)CSc2nnc(-c3ccc(Cl)s3)o2)C1` (stereo not drawn): the growth inhibition in experiment [1] was -4.71%; in experiment [2], -6.08%. In experiment [3], the viability increase is 2.04%. Moreover, the viability is 96.5% in experiment [4] and 92.4% in experiment [5]. Moreover, in experiment [6], the inhibition was 0.75%. In addition, in experiment [7], the RAM network inhibition is 2.52%.
As to `CCN(CC)CCN1C(=O)C2C3c4ccccc4C(c4ccccc43)C2C1=O` (stereo not drawn), the values for the growth inhibition in experiment [1] and in experiment [2] were -2.27% and -2.01%, respectively. Further, in experiment [3], the viability increase is -2.46%. Moreover, the viability was 96.5% in experiment [4] and 95.4% in experiment [5]. Besides, the inhibition in experiment [6] is 0.035%. Further, the RAM network inhibition in experiment [7] was 1.71%.
`Cc1ccc2ccc(S(=O)(=O)n3nc(C)cc3C)cc2c1`: the growth inhibition is -6.58% in experiment [1] and 2.99% in experiment [2]. Moreover, the viability increase in experiment [3] is -1.12%. Also, the figures for the viability in experiment [4] and in experiment [5] were 84.9% and 81.2%, respectively. In addition, the inhibition in experiment [6] was 2.06%. The RAM network inhibition in experiment [7] was 5.5%.
Take `CC(=O)N1CCC(Nc2ccc(C)cc2)CC1`: the growth inhibition in experiment [1] is -15.6%; in experiment [2] it was -9.18%. Moreover, the viability increase in experiment [3] is 0.99%. In addition, the viability was 101% in experiment [4] and 97.3% in experiment [5]. In addition, the inhibition in experiment [6] is -0.41%. Also, the RAM network inhibition in experiment [7] was 1.48%.
As for `C=Cn1ccnc1P(=S)(c1ccc2c(c1)c1ccccc1n2CC)c1nccn1C=C`, the growth inhibition in experiment [1] was -10.3%; in experiment [2], -21.9%. For the same compound, in experiment [3], the viability increase is -6.67%. Further, the viability in experiment [4] was 16.2% (active); in experiment [5], 13.8% (active). In experiment [6], the inhibition was 3.5%. Besides, the RAM network inhibition in experiment [7] is 6.54%.
Turning to `CCOc1ccccc1NC(=O)c1c(NC(=O)CNCc2ccco2)sc2c1CCC2`, the growth inhibition in experiment [1] is 7.42%; in experiment [2] it was -15.1%. In addition, the viability increase in experiment [3] was -6.75%. Further, the viability in experiment [4] was 76.7%; in experiment [5] it was 55.5%. In addition, the inhibition in experiment [6] was 1.43%. For the same compound, in experiment [7], the RAM network inhibition was 8.57%.
As for `CCOC(=O)C1CCCN(C(=O)c2ccccc2Oc2ccccc2)C1` (stereo not drawn), the values for the growth inhibition in experiment [1] and in experiment [2] were -6.35% and -9.14%, respectively. The viability increase in experiment [3] was -1.3%. Besides, the viability in experiment [4] is 91.1%; in experiment [5], 102%. Moreover, the inhibition in experiment [6] was 0.545%. In addition, the RAM network inhibition in experiment [7] was 1.27%.
As for `Cn1c(C(=O)NCc2cccs2)cc2c(=O)n(C)c3ccccc3c21`, the growth inhibition in experiment [1] is -0.025%; in experiment [2], -1.79%. In addition, the viability increase in experiment [3] is -3.65%. For the same compound, the viability in experiment [4] was 98.9%; in experiment [5], 98.1%. In experiment [6], the inhibition is 2.62%. The RAM network inhibition in experiment [7] was 1.75%.
For `CCOC(=O)C(C)Sc1nc2c(c(=O)[nH]c(=O)n2C)n1Cc1ccc(Cl)cc1` (stereo not drawn), the growth inhibition is -3.52% in experiment [1] and 1.73% in experiment [2]. The viability increase in experiment [3] is -4.04%. Also, the viability in experiment [4] is 92.6%; in experiment [5] it was 91.6%. Further, in experiment [6], the inhibition was -0.265%. Moreover, the RAM network inhibition in experiment [7] is 2.79%.
Take `COc1ccc2occ(C(=O)c3ccc(N=C(C)N(C)C)cc3)c2c1`: the growth inhibition in experiment [1] is -7.86%; in experiment [2] it was -16.5%. Moreover, in experiment [3], the viability increase was -1.53%. Moreover, the viability in experiment [4] is 58.4%; in experiment [5], 70.1%. In addition, in experiment [6], the inhibition was 1.21%. For the same compound, the RAM network inhibition in experiment [7] is 0.89%.
As for `CC(C)(C)SCCNS(=O)(=O)c1ccccc1`, the growth inhibition in experiment [1] is -8.9%; in experiment [2], 6.57%. Further, in experiment [3], the viability increase was -0.28%. Besides, the viability in experiment [4] was 99.8%; in experiment [5], 93.4%. For the same compound, in experiment [6], the inhibition was 2.52%. Further, the RAM network inhibition in experiment [7] is 3.01%.
With `CCCOC(=O)c1ccc(OCC(O)CN2C(=O)NC(C)(C)C2=O)cc1` (stereo not drawn), the growth inhibition in experiment [1] is 1.83%; in experiment [2] it was 1.78%. Moreover, the viability increase in experiment [3] was -0.77%. The viability was 96.9% in experiment [4] and 97.2% in experiment [5]. For the same compound, in experiment [6], the inhibition is 0.14%. In experiment [7], the RAM network inhibition was 0.77%.
As to `COCCN(CCOC)Cc1c(O)ccc2c3c(c(=O)oc12)CCC3`, the growth inhibition in experiment [1] was -1.66%; in experiment [2], 7.01%. Besides, in experiment [3], the viability increase was -1.42%. Besides, the figures for the viability in experiment [4] and in experiment [5] were 99.9% and 102%, respectively. Moreover, the inhibition in experiment [6] is -0.65%. Moreover, the RAM network inhibition in experiment [7] was -0.97%.
In the case of `Cc1ccccc1-c1ccc(Nc2ccc(C(=O)N3CCOCC3)cc2)nn1`, the growth inhibition in experiment [1] was 1.06%; in experiment [2], -5.71%. For the same compound, the viability increase in experiment [3] was -2.49%. The viability was 98.4% in experiment [4] and 97.2% in experiment [5]. For the same compound, the inhibition in experiment [6] was 1.39%. In experiment [7], the RAM network inhibition is -0.83%.
In the case of `CN(C)S(=O)(=O)c1ccc(C(=O)Nc2ccccn2)cc1`, the growth inhibition in experiment [1] is -10.3%; in experiment [2], -19.3%. The viability increase in experiment [3] was -0.7%. Moreover, the viability in experiment [4] was 96.6%; in experiment [5], 89.2%. The inhibition in experiment [6] is 1.31%. Besides, the RAM network inhibition in experiment [7] was -1.36%.
Take `COc1cccc(C(=O)Nc2ccc3nc(N4CCOCC4)cc(C)c3c2)c1`: the growth inhibition is -7.63% in experiment [1] and 0.38% in experiment [2]. In experiment [3], the viability increase was -6.58%. For the same compound, the viability in experiment [4] was 95.7%; in experiment [5] it was 85.9%. For the same compound, the inhibition in experiment [6] was 0.845%. Further, the RAM network inhibition in experiment [7] was 2.45%.
With `OC(C#CCN1CCOCC1)c1cccs1` (stereo not drawn), the growth inhibition is -5.03% in experiment [1] and 2.95% in experiment [2]. In addition, the viability increase in experiment [3] is -0.71%. For the same compound, the viability in experiment [4] was 102%; in experiment [5], 98.4%. In experiment [6], the inhibition was 2.15%. Also, in experiment [7], the RAM network inhibition was 4.66%.
Take `COc1ccc(N(CC(=O)N2CCN(C)CC2)S(C)(=O)=O)cc1OC`: the growth inhibition was -12% in experiment [1] and -9.76% in experiment [2]. Besides, in experiment [3], the viability increase was -0.37%. Besides, the values for the viability in experiment [4] and in experiment [5] were 90.8% and 97.5%, respectively. The inhibition in experiment [6] is 0.64%. Also, the RAM network inhibition in experiment [7] is 6.2%.
`O=C(NCc1ccco1)c1ccc(Br)c(S(=O)(=O)N2CCCCC2)c1`: the growth inhibition in experiment [1] was 2.44%; in experiment [2] it was -6.06%. The viability increase in experiment [3] is -2.69%. Also, the results for the viability in experiment [4] and in experiment [5] were 88.8% and 88.1%, respectively. For the same compound, the inhibition in experiment [6] was 2.61%. The RAM network inhibition in experiment [7] is 4.59%.
On to `Nc1cccc(C(=O)Nc2ccc(N)cc2Cl)c1`, for which the growth inhibition in experiment [1] is -18.5%; in experiment [2], -7.93%. Also, the viability increase in experiment [3] was -0.9%. Moreover, the viability in experiment [4] is 103%; in experiment [5], 106%. Further, the inhibition in experiment [6] is 2.42%. Besides, the RAM network inhibition in experiment [7] is 2.91%.
As to `Cc1ccc(N2CC(C(=O)Nc3cccc(F)c3)CC2=O)cc1` (stereo not drawn), the values for the growth inhibition in experiment [1] and in experiment [2] were -13.3% and -5.71%, respectively. For the same compound, in experiment [3], the viability increase was 0.09%. The figures for the viability in experiment [4] and in experiment [5] were 90.6% and 103%, respectively. In experiment [6], the inhibition was -0.185%. In addition, the RAM network inhibition in experiment [7] is 8.04%.
As to `COc1cc2c(cc1OC)C1=C(C#N)CC/C(=N\S(=O)(=O)c3ccccc3)N1CC2`, the figures for the growth inhibition in experiment [1] and in experiment [2] were -11.1% and -3.91%, respectively. For the same compound, the viability increase in experiment [3] was -4.28%. The viability in experiment [4] is 97.8%; in experiment [5], 87.8%. Moreover, the inhibition in experiment [6] was 1.25%. Besides, the RAM network inhibition in experiment [7] is 2.61%.
Take `Cc1ccn2c(-c3csc(NCc4ccco4)n3)c(C)nc2c1`: the figures for the growth inhibition in experiment [1] and in experiment [2] were -1.21% and 2.84%, respectively. Further, in experiment [3], the viability increase was -4.37%. The viability in experiment [4] is 66.6%; in experiment [5], 71.8%. Moreover, the inhibition in experiment [6] was 3.51%. Moreover, the RAM network inhibition in experiment [7] is 3.65%.
Regarding `Clc1ccc(Sc2oc(/C=N/n3cnnc3)cc2Br)cc1`, the figures for the growth inhibition in experiment [1] and in experiment [2] were -0.475% and 22.4%, respectively. Further, the viability increase in experiment [3] is -8.12%. In addition, the viability in experiment [4] is 27.6%; in experiment [5], 50.5%. In experiment [6], the inhibition is 0.36%. Further, the RAM network inhibition in experiment [7] was 1.69%.
